The values that follow come from PMC10913580 (Nature chemistry, 2023).

Series [1] has as its system ternary complex between CRBN and off-target ZFP91. The experiment in a line: NanoBRET ternary complex formation assay. Type of series: cell-based. To be noted: U2OS cells expressing ZFP91-NLuc and HaloTag-CRBN, 1 μM dose. In short, it runs like this: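 U2OS stably expressing ZFP91–NLuc, transfected with HaloTag–CRBN plasmid (2 μg per 100,000 cells). After 14 h, plated at 3,000 cells/well in phenol-red-free Opti-MEM with 4% FBS. NanoBRET 618 ligand 100 nM final, 18 h; no-ligand control wells. Compound 1 μM final, 15 min; furimazine 10 μM final, 5 min. mBU = (618/460 nm emission) × 1,000, minus no-ligand control.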
(In general: BRET reads energy transfer from a luciferase to a nearby fluorophore.)

In series [2] the test system is ZF degrons fused to eGFP in U2OS cells. The experiment in a line: Automated imaging assay for degradation of ZF degron-tagged eGFP. In kind it is cell-based. To be noted: 14 stable U2OS ZF reporter cell lines, 24 h, dosing range 4.3 nM to 6 μM. In short, it runs like this:
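U2OS lines stably carrying lentiviral Cilantro 2 reporters (ZF degron–eGFP plus untagged mCherry) under 1 μg ml−1 puromycin. 3,000 cells/well seeded onto compound-preprinted plates; 24 h. PBS wash, 4% paraformaldehyde fix, nuclear stain, eGFP/mCherry imaging. Per-cell eGFP normalized to mCherry, well means to DMSO wells; 1 minus value gives degradation fraction, summed across doses as degradation score. Z′ from controls.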

The target of series [3] is T1, ZFP91 (Homo sapiens, UniProt Q96JP5+Q96SW2). The experiment in a line: Immunoblot of endogenous ZFP91 in Jurkat cells. Type of series: cell-based. In short, it runs like this:
(§1)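 Cells grown in RPMI 1640 with 10% FBS, then compound-treated. Lysis in ice-cold M-PER with protease and phosphatase inhibitors. 20–50 μg protein run on 4–12% Bis-Tris gels and transferred to nitrocellulose. Probed with anti-ZFP91 or anti-IKZF3 primary antibodies (1:1,000), then fluorescent secondaries (1:3,000).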
Background: Immunoblotting shows a protein as a band on a membrane.

The target in another series is SALL4 (Homo sapiens, UniProt Q96SW2+Q9UJQ4). In words: Global proteomic analysis of KELLY cells treated with PROTACs. In kind it is cell-based. To be noted: 100 nM. A digest of the protocol:
(§2)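 Cells were dosed with test compound at 0.1 μM or with DMSO for 5 h, then washed in PBS and snap-frozen. Lysis was in 8 M urea, 50 mM NaCl, 50 mM EPPS pH 8.5 with protease and phosphatase inhibitors, with bead beating. Digestion used LysC (1:50, 12 h, room temperature), then trypsin (1:50, 6 h, 37 °C). Label-free LC-MS followed; abundances were scaled and statistics run with limma.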

The target of another series is ALK (Homo sapiens, UniProt P06748+Q96SW2+Q9UM73). In words: Global proteomic analysis of SU-DHL-1 cells treated with PROTACs. Type of series: cell-based. To be noted: 0.1 μM, 5 h. A digest of the protocol:
as §2

The target of series [4] is T1, ZFP91. In words: Immunoblot of endogenous ZFP91 in SU-DHL-1 cells. In kind it is cell-based. A digest of the protocol:
as §1

Series [5] has as its target T1, ZFP91. The experiment in a line: Immunoblot of endogenous ZFP91 in H2228 cells. In kind it is cell-based. In short, it runs like this:
as §1

For the next series, the system named is ZFP91 and IKZF3. In words: Immunoblot of endogenous ZFP91 and IKZF3 in MM1.S cells. Type of series: cell-based. A digest of the protocol: as §1
The test system of series [6] is ZF proteins and other off-targets in MOLT4 and KELLY cells. In words: MS-based global proteomics of MOLT4 and KELLY cells treated with imide analogues. Conditions: 1 μM, 5 h. Type of series: cell-based, human. A digest of the protocol: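 MOLT4 or Kelly cells given 1 μM compound or DMSO, 5 h. PBS-washed pellets snap-frozen, lysed in 8 M urea, 50 mM NaCl, 50 mM EPPS pH 8.5 with inhibitors by bead beating; Bradford quantitation. 50 μg protein reduced, alkylated, methanol/chloroform precipitated; LysC (1:50, 12 h, room temperature) then trypsin (1:50, 6 h, 37 °C). C18-desalted, LC–MS. Abundances scaled; limma statistics.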

Consider `N#Cc1ccc(O[C@H]2CC[C@H](NC(=O)c3ccc(N4CCC(CN5CCN(c6cc7c(cc6F)C(=O)N(C6CCC(=O)NC6=O)C7=O)CC5)CC4)nn3)CC2)cc1Cl` (some centres unmarked) [ARV110], for which the “BRET signal, ternary complex formation between CRBN and ZFP91” value in series [1] is reported as “reduced ternary complex formation with off-target ZFP91”.

For the molecule `Cc1cc(Nc2ncc(Cl)c(Nc3ccccc3S(=O)(=O)C(C)C)n2)c(OC(C)C)cc1C1CCN(CC(=O)NCCNc2cccc3c2C(=O)N(C2CCC(=O)NC2=O)C3=O)CC1` (centres unmarked) [MS4078], in series [2], the “degradation of ZF degron-tagged eGFP (off-target ZF degradation)” value is “had a high level of off-target ZF degradation”. The entries for the “off-target degradation of endogenous ZFP91 (immunoblot)” value on ZFP91 [3], at ZFP91 [4] and on ZFP91 [5] were “off-target degradation of endogenous ZF protein ZFP91”, “off-target degradation of endogenous ZF proteins ZFP91” and “off-target degradation of endogenous ZF proteins ZFP91”, respectively. On SALL4, the “degradation of SALL4 (global proteomics)” value is “induced degradation of SALL4”. Further, the “degradation of ALK (global proteomics)” value on ALK is recorded as “induced degradation of ALK”.

Consider `Nc1ccc2c(c1)C(=O)N(C1CCC(=O)NC1=O)C2=O` (centres unmarked) [compound 8, 5-aminothalidomide], for which, in the series with ZFP91 and IKZF3, the “degradation of endogenous ZFP91 and IKZF3 (immunoblot)” value is given as “decrease in overall degradation potency as compared to pomalidomide”.

Regarding `CC[C@H](C(=O)N1CCCC[C@H]1C(=O)O[C@H](CCc1ccc(OC)c(OC)c1)c1ccccc1OCC(=O)NCCCCCCOc1cccc2c1C(=O)N(C1CCC(=O)NC1=O)C2=O)c1cc(OC)c(OC)c(OC)c1` (some centres unmarked) [dTAG-13], on ZFP91 [3], the “off-target degradation of endogenous ZFP91 (immunoblot)” value is given as “off-target degradation of endogenous ZF protein ZFP91”.

Consider `Nc1cccc2c1C(=O)N(C1CCC(=O)NC1=O)C2=O` (centres unmarked) [pomalidomide], for which, in [2], the “degradation of ZF degron-tagged eGFP (off-target ZF degradation)” value is listed as “degraded all 12 ZF degrons that are sensitive to it in a dose-dependent manner”. For the same molecule, in series [6], the “degradation of ZF proteins and other off-targets (global proteomics)” value is recorded as “triggered the degradation of several ZF proteins”.
